Results: EPA's CvTdb concentration-time database

Key:
Rat [1] = test: concentration in plasma after dosing; settings: dosed: Free Carbon disulfide, 10 mg/kg, iv, Male, F344
Rat [2] = test: concentration in plasma after dosing; settings: dosed: Free Carbon disulfide, 50 mg/kg, iv, Male, F344
Rat [3] = test: concentration in plasma after dosing; settings: dosed: Free Carbon disulfide, 10 mg/kg, iv, Male, F344; remark: listed apart in the source
Rat [4] = test: concentration in plasma after dosing; settings: dosed: Free Carbon disulfide, iv, Male, F344
Rat [5] = test: concentration in plasma after dosing; settings: dosed: Free Carbon disulfide, 50 mg/kg, iv, Male, F344; remark: listed apart in the source
Rat [6] = test: concentration in urine after dosing; settings: dosed: dibromoacetic acid, 100 mg/kg, oral, Male, F344
Rat [7] = test: concentration in urine after dosing; settings: dosed: dibromoacetic acid, 40 mg/kg, oral, Male, F344
Rat [8] = test: concentration in urine after dosing; settings: dosed: dibromoacetic acid, oral, Male, F344
Rat [9] = test: concentration in urine after dosing; settings: dosed: dibromoacetic acid, 40 mg/kg, oral, Male, F344; remark: listed apart in the source
Rat [10] = test: concentration in urine after dosing; settings: dosed: dibromoacetic acid, 100 mg/kg, oral, Male, F344; remark: listed apart in the source
rat [11] = test: concentration in blood after dosing; settings: dosed: benzene, 40000 ppm, dermal, duration: 4 hr, male, F344
rat [12] = test: concentration in blood after dosing; settings: dosed: benzene, 40000 ppm, dermal, duration: 4 hr, male, F344; remark: listed apart in the source
rat [13] = test: concentration in blood after dosing; settings: dosed: benzene, 40000 ppm, dermal, duration: 4 hr, male, F344; remark: listed apart in the source
rat [14] = test: concentration in blood after dosing; settings: dosed: benzene, 40000 ppm, dermal, duration: 4 hr, male, F344; remark: listed apart in the source
rat [15] = test: concentration in blood after dosing; settings: dosed: benzene, 40000 ppm, dermal, duration: 4 hr, male, F344; remark: listed apart in the source
rat [16] = test: concentration in adipose after dosing; settings: dosed: benzene, 190 ppm, inhalation, duration: 6 hr, male, Fisher
mouse [17] = test: concentration in liver after dosing; settings: dosed: dichloromethane, iv, male, B6C3F1
How it was run: (§1)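 Points were largely digitised from plot screenshots with WebPlotDigitizer or otherwise copied from tables, and they remain in the units each source reported. They come from published in vivo toxicokinetic studies and two structured collections. Sampling and analytical methods follow each source and were often not reported.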

mouse [18] = test: concentration in kidney after dosing; settings: dosed: dichloromethane, iv, male, B6C3F1
How it was run: as §1

mouse [19] = test: concentration in lung after dosing; settings: dosed: dichloromethane, iv, male, B6C3F1
How it was run: as §1

mouse [20] = test: concentration in body after dosing; settings: dosed: dichloromethane, iv, male, B6C3F1
How it was run: as §1

human [21] = test: concentration in expired air after dosing; negative times count back from the end of exposure; settings: dosed: dichloromethane, inhalation, duration: 6 hr, male
How it was run: as §1

human [22] = test: concentration in blood after dosing; negative times count back from the end of exposure; settings: dosed: dichloromethane, inhalation, duration: 6 hr, male
How it was run: as §1

S=C=S [Free Carbon disulfide]
concentration in plasma [µg/g]
Settings | 0.05 h | 1 h | 5 min | 10 min | 20 min | 40 min
Rat [1] | 4.2 | – | 2.5 | 1.4 | 0.7 | –
Rat [2] | 20.2 | 2 | 15.9 | 9.5 | 5.6 | 2.6
Rat [3] | 5.8 | – | 7.9 | 1.4 | – | –
Rat [5] | 21.2 | 1.2 | 11 | 6.6 | 4.9 | 1.8

concentration in plasma [µg/g], Rat [4]
Settings | 0.05 h | 1 h | 2 h | 5 min | 10 min | 20 min | 40 min
10 mg/kg | 5 | – | – | 1.9 | 1.2 | 0.8 | –
50 mg/kg | 13.1 | 1.6 | 0.9 | 8.3 | 6.4 | 6.8 | 4.2

O=CC(=O)O [Glyoxylic acid]
concentration in urine [ng/mL]
Settings | 0 h | 2 h | 4 h | 8 h | 24 h | 48 h
Rat [6] | 16100 | – | 25000 | – | 30900 | 34300
Rat [7] | 22300 | – | – | 20700 | 36100 | 34300
Rat [9] | 18400 | 11900 | – | – | 35600 | 37900
Rat [10] | 27400 | 20700 | 28600 | 31200 | 28800 | 47900

concentration in urine [ng/mL], Rat [8]
Settings | 0 h | 4 h | 8 h | 24 h | 48 h
40 mg/kg | 29800 | 13200 | 27000 | 31800 | 26300
100 mg/kg | 20500 | 25600 | – | 30400 | 54800

c1ccccc1 [benzene]
Settings | concentration in adipose [ng/mL] | concentration in blood [ng/mL]
rat [11], 0.5 h | – | 7850
rat [11], 1 h | – | 8900
rat [11], 2 h | – | 10100
rat [11], 3 h | – | 10700
rat [11], 4 h | – | 11400
rat [12], 0.5 h | – | 8340
rat [12], 1 h | – | 10300
rat [12], 2 h | – | 13100
rat [12], 3 h | – | 12300
rat [12], 4 h | – | 11500
rat [13], 0.5 h | – | 7380
rat [13], 1 h | – | 8530
rat [13], 2 h | – | 8050
rat [13], 3 h | – | 10400
rat [13], 4 h | – | 11700
rat [14], 0.5 h | – | 10000
rat [14], 1 h | – | 9650
rat [14], 2 h | – | 9690
rat [14], 3 h | – | 12300
rat [14], 4 h | – | 10200
rat [15], 0.5 h | – | 7670
rat [15], 1 h | – | 8220
rat [15], 2 h | – | 9710
rat [15], 3 h | – | 10600
rat [15], 4 h | – | 11100
rat [16], 0.4898 h | 7580 | –
rat [16], 0.99 h | 19500 | –
rat [16], 1.49 h | 27500 | –
rat [16], 1.989 h | 34600 | –
rat [16], 3.993 h | 106000 | –
rat [16], 5.974 h | 159000 | –
rat [16], 6.485 h | 181000 | –
rat [16], 6.98 h | 142000 | –
rat [16], 7.478 h | 126000 | –
rat [16], 8.014 h | 95900 | –
rat [16], 8.509 h | 63800 | –
rat [16], 8.999 h | 70400 | –
rat [16], 10 h | 41500 | –
rat [16], 11.99 h | 13400 | –
rat [16], 15 h | 8140 | –

ClCCl [dichloromethane]
Settings | concentration in blood [ng/mL] | concentration in body [µg/g] | concentration in expired air [ppm] | concentration in kidney [µg/g] | concentration in liver [µg/g] | concentration in lung [µg/g]
human [21], 0.083 h, 100 ppm | – | – | 12.1 | – | – | –
human [21], 0.083 h, 350 ppm | – | – | 81.3 | – | – | –
human [21], 0.25 h, 100 ppm | – | – | 8.5 | – | – | –
human [21], 0.25 h, 350 ppm | – | – | 58.9 | – | – | –
human [21], 0.5 h, 100 ppm | – | – | 6.7 | – | – | –
human [21], 0.5 h, 350 ppm | – | – | 38.7 | – | – | –
human [21], 1 h, 100 ppm | – | – | 4.2 | – | – | –
human [21], 1 h, 350 ppm | – | – | 25.1 | – | – | –
human [21], 1.5 h, 100 ppm | – | – | 2.7 | – | – | –
human [21], 1.5 h, 350 ppm | – | – | 17.7 | – | – | –
human [21], 2 h, 100 ppm | – | – | 2.6 | – | – | –
human [21], 2 h, 350 ppm | – | – | 14.9 | – | – | –
human [21], 3 h, 100 ppm | – | – | 1.8 | – | – | –
human [21], 3 h, 350 ppm | – | – | 10.3 | – | – | –
human [21], 4 h, 100 ppm | – | – | 1.4 | – | – | –
human [21], 4 h, 350 ppm | – | – | 8.3 | – | – | –
human [21], 6 h, 350 ppm | – | – | 4.5 | – | – | –
human [21], 8 h, 350 ppm | – | – | 3.2 | – | – | –
human [21], 16 h, 350 ppm | – | – | 1.3 | – | – | –
human [22], 1 h, 100 ppm | 150 | – | – | – | – | –
human [22], 1 h, 350 ppm | 910 | – | – | – | – | –
human [22], 6 h, 100 ppm | 62 | – | – | – | – | –
human [22], 6 h, 350 ppm | 340 | – | – | – | – | –
human [22], 16 h, 100 ppm | 12 | – | – | – | – | –
human [22], 16 h, 350 ppm | 77 | – | – | – | – | –
human [22], 24 h, 350 ppm | 36 | – | – | – | – | –
mouse [17], 1 h, 10 mg/kg | – | – | – | – | 4.11 | –
mouse [17], 1 h, 50 mg/kg | – | – | – | – | 15.4 | –
mouse [17], 3 h, 10 mg/kg | – | – | – | – | 2.56 | –
mouse [17], 3 h, 50 mg/kg | – | – | – | – | 7.81 | –
mouse [17], 4 h, 10 mg/kg | – | – | – | – | 1.29 | –
mouse [17], 4 h, 50 mg/kg | – | – | – | – | 7.12 | –
mouse [17], 20 min, 10 mg/kg | – | – | – | – | 3.45 | –
mouse [17], 20 min, 50 mg/kg | – | – | – | – | 21.6 | –
mouse [17], 40 min, 10 mg/kg | – | – | – | – | 3.57 | –
mouse [17], 40 min, 50 mg/kg | – | – | – | – | 15.9 | –
mouse [18], 1 h, 10 mg/kg | – | – | – | 1.99 | – | –
mouse [18], 1 h, 50 mg/kg | – | – | – | 3.82 | – | –
mouse [18], 3 h, 10 mg/kg | – | – | – | 1.31 | – | –
mouse [18], 3 h, 50 mg/kg | – | – | – | 2.17 | – | –
mouse [18], 4 h, 10 mg/kg | – | – | – | 0.78 | – | –
mouse [18], 4 h, 50 mg/kg | – | – | – | 1.74 | – | –
mouse [18], 20 min, 10 mg/kg | – | – | – | 1.86 | – | –
mouse [18], 20 min, 50 mg/kg | – | – | – | 3.7 | – | –
mouse [18], 40 min, 10 mg/kg | – | – | – | 1.56 | – | –
mouse [18], 40 min, 50 mg/kg | – | – | – | 5.31 | – | –
mouse [19], 1 h, 10 mg/kg | – | – | – | – | – | 4.11
mouse [19], 1 h, 50 mg/kg | – | – | – | – | – | 2.96
mouse [19], 3 h, 10 mg/kg | – | – | – | – | – | 2.56
mouse [19], 3 h, 50 mg/kg | – | – | – | – | – | 1.54
mouse [19], 4 h, 10 mg/kg | – | – | – | – | – | 1.29
mouse [19], 4 h, 50 mg/kg | – | – | – | – | – | 1.23
mouse [19], 20 min, 10 mg/kg | – | – | – | – | – | 1.71
mouse [19], 20 min, 50 mg/kg | – | – | – | – | – | 6.19
mouse [19], 40 min, 10 mg/kg | – | – | – | – | – | 3.57
mouse [19], 40 min, 50 mg/kg | – | – | – | – | – | 3.98
mouse [20], 1 h, 10 mg/kg | – | 0.14 | – | – | – | –
mouse [20], 1 h, 50 mg/kg | – | 0.14 | – | – | – | –
mouse [20], 3 h, 50 mg/kg | – | 0.028 | – | – | – | –
mouse [20], 4 h, 50 mg/kg | – | 0.018 | – | – | – | –
mouse [20], 20 min, 10 mg/kg | – | 1.3 | – | – | – | –
mouse [20], 20 min, 50 mg/kg | – | 1.16 | – | – | – | –
mouse [20], 40 min, 10 mg/kg | – | 0.076 | – | – | – | –
mouse [20], 40 min, 50 mg/kg | – | 0.076 | – | – | – | –

during exposure
Settings | concentration in blood, 100 ppm [ng/mL] | concentration in blood, 350 ppm [ng/mL] | concentration in expired air, 100 ppm [ppm] | concentration in expired air, 350 ppm [ppm]
human [21], -1 h | – | – | 43.3 | 192
human [21], -2 h | – | – | 42.8 | 190
human [21], -3 h | – | – | 41.8 | 192
human [21], -4 h | – | – | 41.2 | 176
human [21], -4.5 h | – | – | 40.4 | 165
human [21], -5 h | – | – | 39.4 | 155
human [21], -5.5 h | – | – | 36.4 | 141
human [21], -5.75 h | – | – | 34.6 | 126
human [21], -36 s | – | – | 45.7 | 202
human [22], -1 h | 1050 | 5860 | – | –
human [22], -3 h | 1110 | 5920 | – | –
human [22], -6 h | 5 | 16 | – | –
